# Experimental data taken from ChEMBL document CHEMBL1157201, “1,5-Disubstituted 1,2,3-triazoles as cis-restricted analogues of combretastatin A-4: Synthesis, molecular modeling and evaluation as cytotoxic agents and inhibitors of tubulin” (Bioorg Med Chem, 2008).
# What was measured:
# K562 = experiment: Cytotoxicity against human K562 cells after 5 days by MTT assay; assay type: functional, cell-based; conditions: K562, 120 h
# Method in brief: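 K562 chronic myelogenous leukemia cells grown in antibiotic-free RPMI with 2-mercaptoethanol (2 μM), L-glutamine (2 mM) and 10% FCS, seeded at ca 40,000 cells/mL. DMSO-dissolved drug added as a serial dilution series, with a drug-free control. Incubated 37 °C, 5% CO2. MTT (3 mg/mL in PBS) added for 3 h, formazan dissolved in DMSO, OD read at 540 and 690 nm. IC50 derived graphically as percentage of control growth.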
# Tubulin = Tubulin (Sus scrofa, UniProt P02554+P02550); experiment: Inhibition of pig brain tubulin polymerization
# Method in brief: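 Porcine brain tubulin stored at -78 °C. Mixed with Mes buffer (0.1 M Mes, 1 mM EGTA, 0.5 mM MgCl2, pH 6.6) and GTP (stock 5 mM) plus drug in DMSO, in a plate prechilled 30 min at 4 °C. Absorbance at 350 nm followed 60 min at 25 °C against drug-only blanks and untreated controls. IC50 derived graphically as percentage of control assembly.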
# OVCAR = experiment: Cytotoxicity against human OVCAR cells assessed as [3H]thymidine incorporation after 72 hrs by microplate scintillation counter; assay type: functional, cell-based
# Method in brief: (§1)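 RPMI 1640 with 2 mM L-glutamine, plus 5% FCS (WM35, WM239) or 10% FCS (SKOV, OVCAR, MDA-MB231, SK-BR 3); SK-BR 3 medium also had 12,5 µM insulin. 1 µCi [3H]thymidine label for the final 24 h. Controls got solvent-only medium. Values are medians of three experiments.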
# SK-BR-3 = experiment: Cytotoxicity against human SK-BR3 cells assessed as [3H]thymidine incorporation after 72 hrs by microplate scintillation counter; assay type: functional, cell-based; method in brief: as §1
# [1] = Cytotoxicity against human WM35 cells assessed as [3H]thymidine incorporation after 72 hrs by microplate scintillation counter; assay type: functional, cell-based; method in brief: as §1
# [2] = Cytotoxicity against human SKOV cells assessed as [3H]thymidine incorporation after 72 hrs by microplate scintillation counter; assay type: functional, cell-based; method in brief: as §1
# MDA-MB-231 = experiment: Cytotoxicity against human MDA-MB-231 cells assessed as [3H]thymidine incorporation after 72 hrs by microplate scintillation counter; assay type: functional, cell-based; method in brief: as §1
# [3] = Cytotoxicity against human WM239 cells assessed as [3H]thymidine incorporation after 72 hrs by microplate scintillation counter; assay type: functional, cell-based; method in brief: as §1
IC50 (Tubulin),Structure (SMILES),IC50 (K562),other results
14 µM,COc1ccc(-n2nncc2-c2cc(OC)c(OC)c(OC)c2)cc1O,410 nM,–
–,COc1ccc(-n2nncc2-c2cc(OC)c(OC)c(OC)c2)cc1[N+](=O)[O-],> 10000 nM,–
–,COc1ccc(-n2nncc2-c2cc(OC)c(OC)c(OC)c2)cc1,4000 nM,–
> 20 µM,COc1ccc(-c2cn(-c3cc(OC)c(OC)c(OC)c3)nn2)cc1N,1300 nM,–
> 20 µM,COc1ccc(-n2nncc2-c2cc(OC)c(OC)c(OC)c2)cc1N,570 nM,–
> 20 µM,COc1ccc(-c2cnnn2-c2cc(OC)c(OC)c(OC)c2)cc1[N+](=O)[O-],460 nM,–
–,COc1ccc(/C=C\c2cc(OC)c(OC)c(OC)c2)cc1O [COMBRETASTATIN A4],10 nM,IC50 (OVCAR): 3.3 nM; IC50 (SK-BR-3): 5.1 nM; IC50 [1]: 2.5 nM; IC50 [2]: 3.3 nM; IC50 (MDA-MB-231): 6 nM; IC50 [3]: 2.8 nM
–,COc1ccc(-c2cn(-c3cc(OC)c(OC)c(OC)c3)nn2)cc1[N+](=O)[O-],> 10000 nM,–
7 µM,COc1ccc(-c2cnnn2-c2cc(OC)c(OC)c(OC)c2)cc1,27 nM,–
–,COc1ccc(-n2nncc2-c2cc(OC)c(OC)c(OC)c2)cc1Br,3600 nM,–
12.6 µM,COc1ccc(-c2cnnn2-c2cc(OC)c(OC)c(OC)c2)cc1O,–,–

Structure (SMILES),IC50 (Tubulin),IC50 (K562),other results
COc1ccc(-c2cnnn2-c2cc(OC)c(OC)c(OC)c2)cc1N,4.8 µM,11 nM,IC50 (OVCAR): 4.7 nM; IC50 (SK-BR-3): 4 nM; IC50 [1]: 3.9 nM; IC50 [2]: 4.9 nM; IC50 (MDA-MB-231): > 10 nM; IC50 [3]: 5.1 nM
COc1ccc(-c2cnnn2-c2cc(OC)c(OC)c(OC)c2)cc1Br,> 20 µM,57 nM,–
